The values that follow come from ChEMBL document CHEMBL1155269, “Synthesis and antibacterial activity of some new heterocycles incorporating phthalazine” (2009).

The subject of one experiment is Bacillus thuringiensis. In words: Antibacterial activity against Bacillus thuringiensis at 2 mg/ml after 24 hrs by agar diffusion assay. The format is functional. The note with it: read-out: DIZ. In short, it runs like this: (§1)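 Agar diffusion; compounds applied as 2 mg ml−1 solutions in DMSO to agar media seeded with the test bacterium (cultures maintained on nutrient agar). DMSO-only control included for each organism; ampicillin and chloramphenicol references at 2 mg ml−1. Plates incubated 24 h at 30 °C, then inhibition zone diameter (mm) measured.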
On the technique in general: A growth-free zone around the sample is the usual read-out of agar diffusion tests.

The next experiment relates to Escherichia coli. Description: Antibacterial activity against Escherichia coli at 2 mg/ml after 24 hrs by agar diffusion assay. The note with it: read-out: DIZ. The format is functional. The procedure, abridged: as §1

As to `N#CC(C(=O)N1NC(=O)C2C3c4ccccc4C(c4ccccc43)C2C1=O)=C1SCCS1` (centres undefined), the zone of inhibition at 2000 µg/mL in the experiment with Bacillus thuringiensis amounted to 13 mm.

Turning to `N=c1oc2ccccc2cc1C(=O)N1NC(=O)C2C3c4ccccc4C(c4ccccc43)C2C1=O` (centres undefined), the zone of inhibition at 2000 µg/mL in the experiment on Escherichia coli was determined as 12 mm; in the experiment with Bacillus thuringiensis, 20 mm.

`CC1=Nc2c(s/c(=N\N)n2-c2ccccc2)C(=O)N2C(=O)C3C4c5ccccc5C(c5ccccc54)C3C(=O)N12` (centres undefined): the zone of inhibition at 2000 µg/mL in the experiment with Escherichia coli came to 13 mm; in the experiment on Bacillus thuringiensis, 19 mm.

Turning to `O=C1C2C3c4ccccc4C(c4ccccc43)C2C(=O)N2C(=O)c3sc(=S)n(-c4ccccc4)c3N=CN12` (centres undefined), the zone of inhibition at 2000 µg/mL stood at 12 mm with Escherichia coli and 13 mm in the experiment on Bacillus thuringiensis.

For the compound `N#CC(Br)C(=O)N1NC(=O)C2C3c4ccccc4C(c4ccccc43)C2C1=O` (centres undefined), the zone of inhibition at 2000 µg/mL in the experiment on Escherichia coli was found to be 20 mm; in the experiment on Bacillus thuringiensis, 16 mm.

With `CC1=Nc2c(sc(=S)n2-c2ccccc2)C(=O)N2C(=O)C3C4c5ccccc5C(c5ccccc54)C3C(=O)N12` (centres undefined), the zone of inhibition at 2000 µg/mL in the experiment with Escherichia coli stood at 11 mm; in the experiment with Bacillus thuringiensis, 16 mm.

`N#CC(Br)(Br)C(=O)N1NC(=O)C2C3c4ccccc4C(c4ccccc43)C2C1=O` (centres undefined): the zone of inhibition at 2000 µg/mL was 29 mm in the experiment with Escherichia coli and 27 mm in the experiment on Bacillus thuringiensis.

For `N#CC(C(=O)N1NC(=O)C2C3c4ccccc4C(c4ccccc43)C2C1=O)=C1SCCCS1` (centres undefined), the figures for the zone of inhibition at 2000 µg/mL in the experiment with Escherichia coli and with Bacillus thuringiensis were 16 mm and 15 mm, respectively.

`CSC(=S)C(C#N)C(=O)N1NC(=O)C2C3c4ccccc4C(c4ccccc43)C2C1=O` (centres undefined): the zone of inhibition at 2000 µg/mL with Escherichia coli and with Bacillus thuringiensis was 22 mm in each case.

For the compound `O=C1NN(C(=O)c2cc3ccccc3oc2=O)C(=O)C2C3c4ccccc4C(c4ccccc43)C12` (centres undefined), the figures for the zone of inhibition at 2000 µg/mL with Escherichia coli and in the experiment with Bacillus thuringiensis were 15 mm and 16 mm, respectively.

Turning to `CS/C(Nc1ccccc1)=C(/C#N)C(=O)N1NC(=O)C2C3c4ccccc4C(c4ccccc43)C2C1=O` (centres undefined), the zone of inhibition at 2000 µg/mL with Escherichia coli came to 30 mm; in the experiment on Bacillus thuringiensis it was 26 mm.

Turning to `Nc1c(C(=O)N2NC(=O)C3C4c5ccccc5C(c5ccccc54)C3C2=O)sc(=S)n1-c1ccccc1` (centres undefined), the zone of inhibition at 2000 µg/mL with Escherichia coli came out at 11 mm; in the experiment with Bacillus thuringiensis it was 16 mm.

Consider `Cc1cc(C)c2c(N/N=C(\C#N)C(=O)N3NC(=O)C4C5c6ccccc6C(c6ccccc65)C4C3=O)n[nH]c2n1` (centres undefined), for which the zone of inhibition at 2000 µg/mL with Escherichia coli is 30 mm; with Bacillus thuringiensis, 20 mm.

Turning to `CC1(C)S[C@@H]2[C@H](NC(=O)[C@H](N)c3ccccc3)C(=O)N2[C@H]1C(=O)O` [AMPICILLIN], the zone of inhibition at 2000 µg/mL in the experiment on Escherichia coli was found to be 18 mm; in the experiment on Bacillus thuringiensis, 19 mm.

Regarding `O=C(N[C@H](CO)[C@H](O)c1ccc([N+](=O)[O-])cc1)C(Cl)Cl` [CHLORAMPHENICOL], the values for the zone of inhibition at 2000 µg/mL in the experiment on Escherichia coli and in the experiment on Bacillus thuringiensis were 23 mm and 20 mm, respectively.
